Measurements as given in PMC2717697 (The Journal of General Physiology, 2009).
Positions count from the first letter of the chain named. One block for each compound: values may come before it.

Columns and labels:
Assay type in all cases: cell-based
[1] = target: T1, wild-type (WT) CNGA1 channel (Bos taurus, UniProt Q00194); test: Voltage-dependent block by intracellular PhTx, wild type
T1 sequence (Q00194 1-690): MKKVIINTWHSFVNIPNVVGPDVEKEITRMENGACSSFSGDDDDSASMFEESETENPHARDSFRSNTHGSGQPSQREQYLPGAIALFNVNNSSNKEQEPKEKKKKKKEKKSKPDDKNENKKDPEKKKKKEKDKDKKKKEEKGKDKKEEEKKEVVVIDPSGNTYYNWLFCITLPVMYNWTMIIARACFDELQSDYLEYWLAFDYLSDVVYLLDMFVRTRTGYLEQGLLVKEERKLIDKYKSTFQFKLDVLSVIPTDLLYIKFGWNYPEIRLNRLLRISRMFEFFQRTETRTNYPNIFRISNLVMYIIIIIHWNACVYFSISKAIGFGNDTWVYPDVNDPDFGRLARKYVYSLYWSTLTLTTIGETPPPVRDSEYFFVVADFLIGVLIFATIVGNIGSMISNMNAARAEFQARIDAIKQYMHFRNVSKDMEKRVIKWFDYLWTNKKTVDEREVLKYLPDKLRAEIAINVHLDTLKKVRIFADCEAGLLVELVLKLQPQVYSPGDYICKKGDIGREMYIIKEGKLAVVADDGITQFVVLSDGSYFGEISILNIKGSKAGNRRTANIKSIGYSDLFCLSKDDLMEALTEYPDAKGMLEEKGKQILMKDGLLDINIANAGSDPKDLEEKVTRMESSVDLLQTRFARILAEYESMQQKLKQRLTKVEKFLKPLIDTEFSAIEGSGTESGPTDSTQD
How it was run: (§1)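 WT or mutant CNGA1 cRNA was injected into collagenase-defolliculated Xenopus oocytes. […] I-V curves were taken from −80 mV holding with steps of −200 to 200 mV in 10-mV increments. No-cGMP currents were subtracted as background. Recordings were made with or without 10 µM intracellular PhTx, and fraction unblocked (I/Io) was reported as mean ± SEM, n = 4–6.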

[2] = target: T2, V384A mutant CNGA1 channel (Bos taurus, UniProt Q00194, V384A); test: Voltage-dependent block by intracellular PhTx, V384A
T2 sequence (Q00194 1-690 V384A): T1 sequence (Q00194 1-690) with V384A
How it was run: as §1

[3] = target: T3, I386A mutant CNGA1 channel (Bos taurus, UniProt Q00194, I386A); test: Voltage-dependent block by intracellular PhTx, I386A
T3 sequence (Q00194 1-690 I386A): T1 sequence (Q00194 1-690) with I386A
How it was run: as §1

[4] = target: T4, F387A mutant CNGA1 channel (Bos taurus, UniProt Q00194, F387A); test: Voltage-dependent block by intracellular PhTx, F387A
T4 sequence (Q00194 1-690 F387A): T1 sequence (Q00194 1-690) with F387A
How it was run: as §1

[5] = target: T5, T389A mutant CNGA1 channel (Bos taurus, UniProt Q00194, T389A); test: Voltage-dependent block by intracellular PhTx, T389A
T5 sequence (Q00194 1-690 T389A): T1 sequence (Q00194 1-690) with T389A
How it was run: as §1

[6] = target: T6, I390A mutant CNGA1 channel (Bos taurus, UniProt Q00194, I390A); test: Voltage-dependent block by intracellular PhTx, I390A
T6 sequence (Q00194 1-690 I390A): T1 sequence (Q00194 1-690) with I390A
How it was run: as §1

wild-type CNGA1 channels = target: T7, wild-type CNGA1 channels (Bos taurus, UniProt Q00194)
T7 sequence (Q00194 1-690): T1 sequence (Q00194 1-690)

[7] = target: T8, E363Q mutant CNGA1 channel (Bos taurus, UniProt Q00194, E363Q)
T8 sequence (Q00194 1-690 E363Q): T1 sequence (Q00194 1-690) with E363Q

[8] = system: WT and E363Q CNGA1 channels; settings: fit of Eq. 1 to G-V relations 10 to 200 mV, WT and E363Q together
[9] = target: T8, E363Q mutant CNGA1 channel; test: Block of E363Q single-channel currents by extracellular Mg^2+
How it was run: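 Xenopus laevis oocytes were collagenase-defolliculated, cRNA-injected, and kept at 18°C. […] E363Q single-channel currents were recorded at 120 or −120 mV with or without 0.1 mM extracellular Mg2+, one patch per trace. Filtering was 1 kHz and sampling 10 kHz. Amplitudes are mean ± SEM, n = 5–20.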

[10] = read-out: appKd, Boltzmann fit of I/Io at 10 µM intracellular PhTx
[11] = valence of block, Boltzmann fit

Compound: philanthotoxin [PhTx]
Kd [1, 10]: 1.6 µM | Z [1, 11]: 2.48 ± 0.07 | Kd [2, 10]: 3.5 µM | Z [2, 11]: 2.81 ± 0.09 | Kd [3, 10]: 0.83 µM | Z [3, 11]: 2.55 ± 0.07 | Kd [4, 10]: 52 µM | Z [4, 11]: 0.96 ± 0.02 | Kd [5, 10]: 1.6 µM | Z [5, 11]: 2.25 ± 0.06 | Kd [6, 10]: 1.2 µM | Z [6, 11]: 2.67 ± 0.08

valence factor of KL (wild-type CNGA1 channels): 0.04 | Hill coefficient (n) (wild-type CNGA1 channels; common to −200 and 200 mV): 1.48 ± 0.03 | variation of KL (wild-type CNGA1 channels; over 400 mV (−200 to 200 mV)): twofold | valence factor of KL [7]: −0.1 | Hill coefficient (n) ([7]; common to 40 and 200 mV): 1.44 ± 0.01 | Kd ([8]; read-out: KL): 78 ± 4 µM
Compound: Nc1nc2c(ncn2[C@@H]2O[C@@H]3COP(=O)(O)O[C@H]3[C@H]2O)c(=O)[nH]1 [cGMP, cyclic GMP]
Hill coefficient (n) [8]: 1.44 ± 0.06

Ki ([9]; read-out: estimated Ki, −120 mV, estimated from 37% reduction at 100 µM): 170 µM | reduction of single-channel current amplitude ([9]; −120 mV, 100 µM external Mg^2+): 37%
Compound: [Mg+2] [Mg^2+]
